Screens from PubChem BioAssay.
Only a selection was taken, and hits are over-represented in it overall.
XBP1 UPR activ – activators of adaptive XBP1 UPR arm, primary screen, cell-based, CHO-XBP1 luciferase reporter, luminescence, uHTS; IRE1-XBP1 UPR activation; percent of tunicamycin response, DMSO as zero; activation, % at 20 µM; hit rate 0.33% among 330,000;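 active = versus positive control, 20 µM dose yields 30% or more activation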
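Signal: luciferase luminescence; Assay system: CHO-XBP1 luciferase reporter cells; Amount: one thousand reporter cells per well; Dosing: 20 µM single concentration, DMSO 1%; Benchmarks: high control tunicamycin 10 µg/mL final, low control DMSO vehicle only; Schedule: 6 h compound exposure at 37 °C, 5% CO2; Evaluation: percent activation relative to tunicamycin reference.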
CHOP UPR activ – activators of apoptotic CHOP UPR arm, primary screen, cell-based, CHO-CHOP luciferase reporter, luminescence, uHTS. hit rate 0.34% among 330,000. UPR activation; percent of tunicamycin response over DMSO baseline. activation, % at 10 µM. AID 449763, 2010;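 active = at 10 µM dose, activation of 40% or more, normalized to positive control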
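Assay system: CHO cells with stable CHOP pathway luciferase reporter; Buffer or medium: F12 plus 10% serum; Times: 16-18 h cell attachment, then 6 h compound exposure, 37 °C; Signal: luciferase luminescence; Read-out basis: percent activation relative to tunicamycin control; Control set: tunicamycin high control, DMSO low control.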
697 NFkB inh – inhibitors of PMA/ionomycin-induced NF-kB reporter, 697 cells, primary screen, B-cell NF-kB inhibitor project, cell-based, luminescence, uHTS; 697 B-cell NF-kB luciferase reporter, 16 h; inhibition, % at 4 µM; hit rate 0.33% among 330,000; AID 435022, 2010; in the data active = inhibition above about 35%
CHOP inhibitor – inhibitors of CHOP promoter induction, primary screen, cell-based, unfolded protein response, luciferase reporter | CHO-K1 CHOP-promoter luciferase, tunicamycin-induced, 15-18 h | inhibition, % at 10 µM | hit rate 3.8% among 220,000 | AID 2732, 2010;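 active = compounds that reduced the stress-induced luciferase reporter signal by more than about 70% of percent inhibition, limit read from the data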
Jurkat NFkB inh – inhibitors of induced NF-kB luciferase reporter, primary screen, TCR NF-kB activation inhibitor project, cell-based, luminescence, uHTS. Jurkat, PMA/ionomycin-induced NF-kB luciferase reporter. inhibition, % at 4 µM. hit rate 0.53% among 330,000; in the data active = inhibition above about 50%
Large screens that a line does not name were inactive.

Fc1ccc(CN2CCN(C(=S)NCCc3ccccc3)CC2)c(Cl)c1	CHOP inhibitor 85
O=C(COc1ccc2ccccc2c1)Nc1ccc(S(=O)(=O)N2CCCCCC2)cc1	none
Cc1cccc(OCC(=O)Nc2ccc3c(C)cc(=O)oc3c2)c1	CHOP inhibitor 92
Cc1ccccc1NCC(=O)N/N=C/C(Br)=C/c1ccccc1	CHOP inhibitor 94
COc1ccccc1C(=O)NNC(=S)NC(=O)c1sc2ccccc2c1Cl	CHOP inhibitor 80
COc1ccc2cc3c(N)nn(C(=O)c4cccc([N+](=O)[O-])c4)c3nc2c1	CHOP inhibitor 76.5
O=C1OC(c2ccccc2)=C/C1=C/N1CCCCC1	none
COc1ccc(N2CCN(S(=O)(=O)c3cc4c(cc3C)N(C(C)=O)CCO4)CC2)cc1	none (no result: CHOP inhibitor)
Cc1cccc2sc(NC(=O)CN(C)S(=O)(=O)c3ccc(Br)s3)nc12	CHOP inhibitor 85
Cc1cccc(NC(=S)NC(C)(C)CC(C)(C)C)c1	CHOP inhibitor 85
CC1(C)C(/C=C/C=C/C=C/C=C2\N(CCCCS(=O)(=O)O)c3ccc4ccccc4c3C2(C)C)=[N+](CCCCS(=O)(=O)[O-])c2ccc3ccccc3c21	none (no result: CHOP inhibitor)
Cc1cnn(-c2nc(-c3cccs3)cc(C(F)(F)F)n2)c1	none
Cc1ccc2nc(NC(=O)Cn3cc4c(n3)CCCCC4)sc2c1	none
Cc1ccc(N2C(=O)C(NC(=O)c3ccccc3)(C(F)(F)F)C3=C2CC(C)(C)CC3=O)cc1 (centres undefined)	none
CC12CCC(C/C1=N/NC(=O)Nc1ccccc1)C2(C)C (centres undefined)	CHOP inhibitor 90
COC(=O)c1ccc(/C=C2\CCn3c2nc2cc(C(=O)O)ccc2c3=O)cc1	none (no result: CHOP inhibitor)
Cc1ccc(NC(=O)NC2CC(=O)N(c3ccc4c(c3)OCCO4)C2)cc1F (centres undefined)	none (no result: CHOP inhibitor)
O=C(c1ccc2c(=O)n(Cc3ccccc3Cl)c(=S)[nH]c2c1)N1CCOCC1	none (no result: CHOP inhibitor)
Cc1ccccc1C(=O)O/N=C(\N)c1ccncc1	none
O=C(COC(=O)C1CC1)Nc1c(Cl)cccc1C(F)(F)F	none (no result: CHOP inhibitor)
COc1ccc(/C=N/NC(=S)Nc2ccccc2)cc1COc1cccc(C)c1C	CHOP inhibitor 91
Cc1ccccc1OCC(=O)NCCCNC(=O)c1cccnc1	none (no result: CHOP inhibitor)
COc1ccc(-c2nc(-c3ccccc3)c(-c3cc([N+](=O)[O-])ccc3C)[nH]2)cc1O	CHOP inhibitor 74
Cc1c(C(c2ccc(C(=O)O)cc2)c2c(C)n(C)n(-c3ccccc3)c2=O)c(=O)n(-c2ccccc2)n1C	none (no result: CHOP inhibitor)
Cc1ccc(C)c(NC(=O)C2CC=CCC2C(=O)O)c1 (centres undefined)	none
COc1ccc(C(=O)c2sc3nc(-c4ccccc4)ccc3c2N)cc1	CHOP inhibitor 78
O=C(O)C(Cc1ccccc1)N1C(=O)/C(=C/c2cccc3ccccc23)SC1=S (centres undefined)	CHOP inhibitor 106 (no result: XBP1 UPR activ, CHOP UPR activ, 697 NFkB inh, Jurkat NFkB inh)
Cc1ccc(C(C)C)c2c1C(c1ccc3c(c1)OCO3)CC(=O)O2 (centres undefined)	none (no result: CHOP inhibitor, Jurkat NFkB inh)
CCN1C(=O)C(=O)c2cc(C)ccc21	none (no result: CHOP inhibitor)
COc1cc(/C=N/Nc2ncnc3sc4c(c23)CCC4)ccc1O	none (no result: XBP1 UPR activ, CHOP UPR activ, 697 NFkB inh, Jurkat NFkB inh)
CS(=O)(=O)c1ccc(C(=O)OCC(=O)Nc2cccnc2Cl)cc1[N+](=O)[O-]	none (no result: CHOP inhibitor)
Cc1ccc(-c2c(C)sc(NC(=O)C3C4CCC(O4)C3C(=O)O)c2C(=O)OC(C)C)cc1 (centres undefined)	none
Nc1[nH]n2c(=O)c3c(nc2c1N=Nc1ccc(Cl)cc1)CCCC3	CHOP inhibitor 78
S=C(NCCc1ccccc1)N1CCN(Cc2ccc(Cl)c(Cl)c2)CC1	none
COc1ccccc1NC(=O)NC1(C(=O)NCC2CCCO2)CCCCC1 (centres undefined)	none (no result: CHOP inhibitor)
O=C(c1cc(-c2ccco2)nn1-c1cccc(Cl)c1)N1CCCCC1	CHOP inhibitor 71
COc1ccc([C@H]2CC(=O)C=C(c3cccc(CO)c3)C2)cc1	none (no result: CHOP inhibitor)
O=C(/C(=C/c1ccccc1)c1ccccc1)N1CCCCC1	CHOP inhibitor 87
CCCc1nnc(SCC(=O)Nc2cc(C)on2)n1CCOC	none (no result: CHOP inhibitor)
Cc1cc(C(=O)NC(=S)Nc2cccc(NC(=O)C(C)C)c2)ccc1[N+](=O)[O-]	CHOP inhibitor 81
COC(=O)c1c(C)oc2ccc(OC(=O)c3cccs3)cc12	CHOP inhibitor 86
O=C(CSc1nnc2ccccn12)N1CCc2ccccc21	none
O=C(CSc1nc2ccccc2[nH]1)Nc1nc(-c2ccc(Br)cc2)cs1	CHOP inhibitor 77
CCOC(=O)c1c(NC(=O)CN2CCN(C(=O)c3ccco3)CC2)sc2c1CCCC2	CHOP inhibitor 86
O=S(Cc1ccc(Br)cc1)Cc1nnc(SCc2ccc(Cl)cc2)n1-c1ccccc1 (centres undefined)	CHOP inhibitor 85
COc1ccccc1-n1cnc2cc(NS(=O)(=O)c3ccc(Br)cc3)ccc21	CHOP inhibitor 79
Cc1ccc(C(=O)NCCOc2ccc(Cl)cc2)cc1	none (no result: CHOP inhibitor)
Cc1ccc(/C=N/Nc2cc(C)nc(N3CCOCC3)n2)cc1	none
CC1CCC(NC(=O)c2cccc(S(=O)(=O)NCc3ccccc3)c2)CC1 (centres undefined)	none (no result: CHOP inhibitor)
CCOC(=O)C1CCN(c2nc(C)nc3c2oc2ccccc23)CC1	CHOP inhibitor 75
CC(=O)NCC(=O)NC1CCCc2c1cnn2-c1ccc(C(C)(C)C)cc1 (centres undefined)	none (no result: CHOP inhibitor)
COc1ccc(/C(C)=N/OC/C(O)=C(\C#N)c2nc3ccccc3[nH]2)c(OC)c1	CHOP inhibitor 95
O=C(Nc1nc2cc3c(cc2s1)OCCO3)C1=COCCO1	CHOP inhibitor 94
CS(=O)(=O)Oc1ccc2c(c1)O/C(=C\c1cccc([N+](=O)[O-])c1)C2=O	none (no result: CHOP inhibitor)
CCCCn1c(N)c(N(CCOC)C(=O)c2ccc(Cl)c(S(=O)(=O)N3CCCCC3)c2)c(=O)[nH]c1=O	none (no result: CHOP inhibitor)
CC1CC(=O)Nc2ccccc2N1C(=O)CN1CCN(c2ccccc2)CC1 (centres undefined)	CHOP inhibitor 80
CC(C)=CCC/C(C)=C/Cc1c(O)ccc(C(=O)/C=C/c2ccc(O)cc2)c1O	CHOP inhibitor 86
O=C(O)c1ccc(COc2ccccc2Cl)cc1	none
Clc1ccc(CNCCC2=CCCCC2)cc1	none
O=C(O)[C@@H]1C[C@H](C(=O)O)N1	none (no result: XBP1 UPR activ, CHOP UPR activ, 697 NFkB inh, Jurkat NFkB inh)
O=C(Nc1ccc(C(=O)N2CCCC2)cc1)c1ccccc1F	none
CCOC(=O)c1c(NC(=S)N2CCN(C)CC2)sc2c1CCN(C(=O)OCC)C2	none
CC(CCc1ccccc1)NC(=O)COC(=O)c1ccc(S(C)(=O)=O)c([N+](=O)[O-])c1 (centres undefined)	CHOP inhibitor 101
